Assay outcomes: PubChem BioAssay, several laboratories
This is a sample that favours compounds with a hit; in the whole collection about 2.6% have one here.
MEKK2wt PB1 HTS = modulators of MEK5 binding to wildtype MEKK2, primary screen, biochemical, multiplex bead flow cytometry, Alexa488-MEK5 | AID 1531, 2009 | Mitogen-activated protein kinase kinase kinase 2 (Homo sapiens), Q9Y2U5 | 1.1% of 290,000 active | Alexa488-MEK5 binding to MEKK2 WT; actives lie on both sides | binding response (% of control), % at 10 µM; in the data active = binding response below about 67% or above about 130%
Hep lipid drop = inhibitors of hepatocyte lipid droplet formation, primary screen, imaging, high-throughput imaging, BODIPY stain. AML12 mouse hepatocytes, oleate lipid droplets. inhibition, % at 6.5 µM. 0.4% of 240,000 active. AID 1656, 2009;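 active = lipid droplet intensity inhibited by at least 50%, with more than 500 cells counted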
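Assay system: AML12 hepatocytes (mouse) / Also added: 100 µM oleic acid challenge / Times: overnight treatment with compound plus oleate / Detection: high-content imaging of BODIPY-stained droplets and DAPI nuclei / Evaluation: % inhibition of lipid droplet signal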
MEKK2 mut-MEK5 = MEK5 binding signal on mutant MEKK2 PB1, primary screen, biochemical, multiplex bead flow cytometry, Alexa488-MEK5; percent response, % at 10 µM; Alexa488-MEK5 binding to MEKK2 mutant; AID 1530, 2009; 0.35% of 290,000 active; in the data active = percent response above about 24%, passing the limit was not always enough
MEKK3 PB1 HTS = modulators of MEKK3-MEK5 PB1 binding, primary screen, biochemical, wildtype MEKK3, multiplex bead flow cytometry, Alexa488-MEK5. bead-based flow cytometry, Alexa488-MEK5 binding to MEKK3; actives lie on both sides; 0 = blocked by unlabeled MEK5, 100 = vehicle. binding response (% of control), % at 10 µM. 1.4% of 290,000 active. AID 1529, 2009;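 active = binding response more than 3 SD above or below the average of its plate-row segment, actives on both sides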;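 also: Alexa488 bead fluorescence after subtracting the streptavidin-only scavenger bead signal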
Target sequence (Q99759 whole entry, looked up): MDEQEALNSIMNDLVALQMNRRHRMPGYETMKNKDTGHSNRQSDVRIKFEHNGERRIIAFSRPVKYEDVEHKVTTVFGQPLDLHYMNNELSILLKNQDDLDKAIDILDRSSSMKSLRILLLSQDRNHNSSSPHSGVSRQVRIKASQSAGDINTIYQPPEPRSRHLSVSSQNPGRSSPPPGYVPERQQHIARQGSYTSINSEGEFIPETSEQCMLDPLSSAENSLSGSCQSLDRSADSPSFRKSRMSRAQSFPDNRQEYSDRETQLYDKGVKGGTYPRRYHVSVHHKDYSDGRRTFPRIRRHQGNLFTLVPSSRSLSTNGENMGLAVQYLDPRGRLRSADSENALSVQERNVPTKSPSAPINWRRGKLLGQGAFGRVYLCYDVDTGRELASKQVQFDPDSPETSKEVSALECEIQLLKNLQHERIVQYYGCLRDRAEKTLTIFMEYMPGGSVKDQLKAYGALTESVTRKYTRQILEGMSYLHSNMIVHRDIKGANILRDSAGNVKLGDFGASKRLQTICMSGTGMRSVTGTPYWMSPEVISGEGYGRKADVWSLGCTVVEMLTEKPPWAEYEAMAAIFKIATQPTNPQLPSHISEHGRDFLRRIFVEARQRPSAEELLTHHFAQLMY
Large screens that a line does not name were inactive; [ ] = dose if it differs, or a comment.

COc1ccc(C(C(=O)NC2CCCC2)N(Cc2cccnc2)C(=O)c2snc(C(N)=O)c2N)cc1OC (stereo not drawn)	none
CC(C)(C)OC(=O)N1CCN(c2ccc(NC(=O)Cn3nnc(-c4ccccc4)n3)cc2)CC1	Hep lipid drop 84
O=[N+]([O-])c1ccc(N/N=C/c2ccc[nH]2)cc1	MEKK2wt PB1 HTS -1.0
CCCCNC(=O)C1CCN(c2nc(C)cc(C)n2)CC1	none
OC(CNCCc1ccc(C(F)(F)F)cc1)COc1cccc2ccccc12 (stereo not drawn)	MEKK2wt PB1 HTS 156
C(=N\NC1=Nc2cccc3cccc1c23)/c1ccccc1	none
C=CCC1(/C=N/O)CCOC(C)(C)C1 (stereo not drawn)	none
Oc1ccc2ccccc2c1CNc1ccccn1	none
C(C#CCCCCCCCCC[n+]1ccccc1)#CCCCCCCCCC[n+]1ccccc1	MEKK2wt PB1 HTS 274, MEKK2 mut-MEK5 56
Cc1cc(Br)cc2cn[nH]c12	MEKK2wt PB1 HTS 40
COc1ccc(C(CNC(=O)c2oc3cc(C)c(Cl)cc3c2C)N2CCCCC2)cc1 (stereo not drawn)	MEKK2wt PB1 HTS 169, MEKK2 mut-MEK5 37
CCOc1ccccc1N(CC(=O)Nc1ccccc1F)S(=O)(=O)c1ccccc1	none
Cc1ccc(-n2c(-c3ccc(Br)cc3)c[n+]3c2CCc2ccc4cccnc4c2-3)cc1	MEKK2wt PB1 HTS 153 (no result: Hep lipid drop)
COC(=O)c1c(NC(=O)Cc2ccccc2)sc2c1CC(C)(C)NC2(C)C	none
COc1ccccc1C(=O)NC(=S)Nc1cc(C(=O)O)ccc1C	none
O=C(Oc1ccccc1)N1CCN(C(=O)c2ccco2)CC1	none
CCN(CC)CCCNC(=O)Cn1cnc2sc(C)c(S(=O)(=O)N3CCC(C)CC3)c2c1=O	none
CCCn1c(=O)cc(N)n(-c2ccc(OC(F)(F)F)cc2)c1=O	none (no result: Hep lipid drop)
O=[N+]([O-])c1ccccc1S(=O)(=O)Nc1ccc2c(c1)OCCO2	none
CCOc1ccc(CN(C)CC(O)COC(c2ccc(OC)cc2)c2ccc(OC)cc2)cc1 (stereo not drawn)	MEKK2wt PB1 HTS 180, MEKK2 mut-MEK5 35
COc1cccc(/C=C/c2nc3c(cnn3-c3ccccc3)c(=O)[nH]2)c1	MEKK2 mut-MEK5 93 (no result: MEKK2wt PB1 HTS)
CCCCCCCC[n+]1cccc2c3ccccc3ccc21	none
CC(=O)N1N=C(c2ccccc2)CC1c1ccc(F)cc1 (stereo not drawn)	none
COc1ccc2nc(/C(C#N)=C\c3ccc(C(=O)O)cc3)[nH]c2c1	MEKK2wt PB1 HTS 7.0
Cc1ccc2nc(Cl)c(/C=N/NC(=O)[C@H]3C[C@@H]3c3ccccc3)cc2c1	Hep lipid drop 105
COc1ccc(OC)c(NC(=O)c2ccc(OC3CSC3)cc2)c1	none
O=C(/C=C/c1cccc([N+](=O)[O-])c1)NCCSCc1ccccc1Cl	none
CCN(CC)S(=O)(=O)c1cc(NC(=O)CSc2nc3c(cc2C#N)C(=O)CC(C)(C)C3)ccc1C	none
O=S(=O)(c1ccccc1)c1nnn2c1nc(NC1CCN(Cc3ccccc3)CC1)c1ccccc12	MEKK2wt PB1 HTS 146, MEKK2 mut-MEK5 32
O=c1oc2ccccc2nc1/C=C(\O)c1ccccc1	none
Cc1cc2cc(CNC(=O)c3ccc4c(c3)OCO4)ccc2[nH]1	MEKK2wt PB1 HTS -9.0 (no result: Hep lipid drop)
O=C(CN1CCN(c2ccc(O)cc2)CC1)Nc1cc([N+](=O)[O-])ccc1Cl	MEKK2wt PB1 HTS 15
COc1ccc(CN2CCNC(=O)C2CC(=O)NC2CCCCCCC2)cc1C (stereo not drawn)	MEKK2 mut-MEK5 28
CCCCNC(=O)c1onc(CSc2cc(C)cc(C)c2)c1C(=O)NCCCC	none (no result: Hep lipid drop)
COc1ccc(C(OCC(O)CN(C)C2CCCCC2)c2ccc(OC)cc2)cc1 (stereo not drawn)	MEKK2wt PB1 HTS 161
Cc1ccc(C)c(Nc2nc3c(S(=O)(=O)c4ccccc4)nnn3c3ccccc23)c1	none
CC(C)N1C(=O)/C(=C\c2nc3ccccc3c(=O)[nH]2)c2ccccc21	none
Cc1ccc(/C=C2/SC(=S)N(C3CCCCC3)C2=O)o1	MEKK2wt PB1 HTS 56[inhibitor]
COC(=O)CCC(=O)OC1(C)C(=O)C=C2C=C(C3CC3)N(CCCOC(C)C)C=C2C1=O (stereo not drawn)	none
Nc1nnnn1/N=C/c1cccc(OCc2ccccc2Cl)c1	none
Cc1cccc2cc3c(N)c(C(=O)Nc4ccc(N5CCOCC5)cc4)sc3nc12	none (no result: Hep lipid drop)
COc1cc(C(=O)Nc2nc(-c3ccc(F)cc3)cs2)ccc1OCC(=O)N1CCOCC1	Hep lipid drop 61
Cc1cc(C(=O)N2CCCC(Nc3ccccc3)C2)c2ccc(F)cc2n1 (stereo not drawn)	none
CCC(NC(=O)COc1cc2c(c3oc(=O)c(C)c(C)c13)CCC(C)(C)O2)C(=O)O (stereo not drawn)	none
Cc1ccn2c(C=O)c(-c3ccc(F)cc3)c(C=O)c2c1	MEKK2wt PB1 HTS -3.0
CN(C)CCOc1ccccc1Cc1ccccc1	MEKK2wt PB1 HTS -18
COc1ccc(CN(C)CC(O)COc2ccc(-c3ccccc3)cc2)cc1OC (stereo not drawn)	MEKK2wt PB1 HTS 136
CCOC(=O)Cc1csc(NC(=S)NC(=O)C(C)(C)C)n1	MEKK3 PB1 HTS 134
CC(=O)c1ccc(-n2nncc2C(C)(C)C)cc1	none (no result: Hep lipid drop)
O=C1OCC2OC(O)C(O)C(O)C2OC(=O)c2cc(O)c(O)c(O)c2-c2c(O)c(O)c3oc(=O)c4c(c(O)c(O)c5oc(=O)c2c3c54)-c2c1cc(O)c(O)c2O (stereo not drawn)	MEKK2wt PB1 HTS 66[inhibitor], MEKK3 PB1 HTS 73[inhibitor]
O=S(=O)(c1ccccc1)c1nnn2c1nc(NC1CCN(Cc3ccccc3)CC1)c1cc(Cl)ccc12	MEKK2wt PB1 HTS 138, MEKK2 mut-MEK5 33
COCCNC(=O)c1ccc(CS(=O)(=O)c2ccccc2OC)o1	none
CCOc1cc(S(=O)(=O)NCc2ccco2)c(OCC)cc1-n1cnnn1	none (no result: Hep lipid drop)
COc1cc(/C=N/NC(=O)c2ccncc2)ccc1OCCN1CCCCC1	none
COc1ccc(-n2nc(C(=O)NCC(=O)NCCC3=CCCCC3)c3ccccc3c2=O)cc1OC	none
CC(C)N1CCc2c(sc(N)c2C#N)C1	MEKK2wt PB1 HTS 2.0 (no result: Hep lipid drop)
Cc1cc(NS(=O)(=O)c2ccc(Nc3nc(-c4sc(C)nc4C)cs3)cc2)no1	MEKK2wt PB1 HTS -2.0[inhibitor], MEKK3 PB1 HTS -1.0[inhibitor]
O=[N+]([O-])c1ccc(/C=C/c2ccncc2)cc1	MEKK2wt PB1 HTS -2.0[inhibitor]
C/C(=N\Nc1nc2ccc(Cl)cc2o1)c1ccccc1	MEKK2wt PB1 HTS -3.0
Cc1ccc2c(c1)c1c(n2CC(O)CNC(C)(C)C)CCCC1 (stereo not drawn)	MEKK2wt PB1 HTS 158 (no result: Hep lipid drop)
CC(=O)O[C@@H]1[C@@H](OC(C)=O)[C@H](n2ccc3cc([N+](=O)[O-])ccc32)OC[C@@H]1OC(C)=O	none (no result: Hep lipid drop)
COc1ccc2nc(C3CCCCC3)c3c(c2c1)CCC3	none (no result: Hep lipid drop)
Cc1cccc2cc3c(N)c(C(=O)N4CCc5ccccc54)sc3nc12	MEKK2wt PB1 HTS 30
